ChEMBL document CHEMBL1147233, “Chemistry and structure-activity relationship of HIV-1 integrase inhibitor integracide B and related natural products” (J Nat Prod, 2003)

Experiments:
[1] = molecular target: T1, Human immunodeficiency virus type 1 integrase (Human immunodeficiency virus 1, UniProt Q7ZJM1); assay: Inhibition of recombinant HIV1 integrase using unprocessed donor DNA by coupled assay
Summary of the method: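 Unprocessed donor DNA and inhibitor incubated with recombinant integrase together for 30 min, then target DNA added; strand-transfer product measured. Final DMSO 10%. IC50 from serial 2-fold dilutions in duplicate or triplicate; values without error limits are the average of these.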

[2] = molecular target: T1, Human immunodeficiency virus type 1 integrase; assay: Inhibition of recombinant HIV1 integrase using preprocessed donor DNA treated after washing excess enzyme by strand transfer assay
Summary of the method: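 Integrase preincubated with preprocessed donor DNA, unbound enzyme washed off, then target DNA and inhibitor added together. Strand transfer product measured. Final DMSO 10%. IC50 from serial 2-fold dilutions run in duplicate or triplicate; values without error limits are the average of these.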

[3] = molecular target: T1, Human immunodeficiency virus type 1 integrase; assay: Inhibition of HIV1 integrase assessed as inhibition of 3'-end processing reaction
Summary of the method: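 Specific 3′-end processing of LTR donor-sequence oligonucleotide substrates, run with […]. IC₅₀ values without error limits are the average of duplicate or triplicate data sets.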

[4] = tested on: Human immunodeficiency virus 1; assay: Antiviral activity against HIV1 infected in human H9 cells; assay type: functional; settings: Human immunodeficiency virus 1, H9; read-out: CIC95
Summary of the method: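 Multiple-cycle viral spread assay in HIV-1-infected H9 T-lymphoid cells; value is CIC95, the concentration giving >95% protection from viral infection.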

[5] = molecular target: T1, Human immunodeficiency virus type 1 integrase; assay: Inhibition of recombinant HIV1 integrase using preprocessed donor DNA by assembly assay
Summary of the method: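 Recombinant integrase and inhibitor were incubated with preprocessed donor DNA, unbound integrase was washed off, then target DNA was added. The read-out is the strand-transfer product. Final DMSO was 10%. IC₅₀ came from 2-fold dilution series run in duplicate or triplicate.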

[6] = molecular target: T1, Human immunodeficiency virus type 1 integrase; assay: Inhibition of HIV1 integrase-mediated preintegration complex formation by Southern blotting
Summary of the method: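 Preintegration complexes were isolated from HIV-1-infected cells, partially purified and used in an integration reaction. Products were analysed by Southern blotting and quantified by phosphorimaging. IC₅₀ values without error limits are the average of duplicate or triplicate data sets.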

[7] = molecular target: Type II restriction enzyme EcoRI (Escherichia coli, UniProt P00642); assay: Inhibition of Escherichia coli ECOR1
[8] = Inhibition of DNAse

T1 sequence (Q7ZJM1 whole entry): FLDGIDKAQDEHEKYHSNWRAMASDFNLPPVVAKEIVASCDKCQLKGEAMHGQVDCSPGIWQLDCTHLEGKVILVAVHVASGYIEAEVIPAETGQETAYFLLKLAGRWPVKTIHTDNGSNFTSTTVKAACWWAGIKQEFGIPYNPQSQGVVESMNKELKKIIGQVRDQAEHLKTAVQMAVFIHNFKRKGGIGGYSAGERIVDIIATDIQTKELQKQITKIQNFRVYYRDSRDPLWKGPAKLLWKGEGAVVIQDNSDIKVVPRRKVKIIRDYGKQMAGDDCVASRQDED
Chain of Type II restriction enzyme EcoRI (P00642 whole entry): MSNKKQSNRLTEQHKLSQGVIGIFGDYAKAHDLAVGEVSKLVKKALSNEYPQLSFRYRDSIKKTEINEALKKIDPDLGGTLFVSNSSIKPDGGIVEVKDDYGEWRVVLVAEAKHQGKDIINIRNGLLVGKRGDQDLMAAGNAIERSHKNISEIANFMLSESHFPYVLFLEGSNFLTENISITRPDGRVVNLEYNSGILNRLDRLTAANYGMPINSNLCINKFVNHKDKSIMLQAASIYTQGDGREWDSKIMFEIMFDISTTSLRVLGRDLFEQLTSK

Structure (SMILES) | IC50 [1] [µM] | IC50 [2] [µM] | IC50 [3] [µM] | IC95 [4] [µM] | IC50 [5] [µM] | IC50 [6] [µM] | IC50 [7] [µM] | IC50 [8] [µM]
CC(=O)O[C@H]1[C@H](O)C2=C(CC[C@H]3C(C)(C)[C@@H](OS(=O)(=O)O)[C@H](OC(=O)CCCCCCCCCCCCCCCO)C[C@]23C)[C@@H]2CC[C@H]([C@H](C)CCC3(C(C)(C)O)CO3)[C@]21C (some centres undefined) | 5.6 | 5.6 | 2 | > 50 | 12 | 50 | > 50 | > 50
C=C(CC[C@@H](C)[C@H]1CC[C@H]2C3=C([C@@H](O)[C@H](OC(C)=O)[C@]12C)[C@@]1(C)C[C@@H](O)[C@H](OS(=O)(=O)O)C(C)(C)[C@@H]1CC3)C(C)C | 5 | 15 | 5 | 50 | 10 | 30 | > 50 | > 50
C=C(CC[C@@H](C)[C@H]1CC=C2C3=C([C@@H](O)[C@H](OC(C)=O)[C@@]21C)[C@@]1(C)C[C@@H](O)[C@H](OC(=O)CCC(=O)O)C(C)(C)[C@@H]1CC3)C(C)C | 3 | 12 | 5 | 6 | – | – | > 50 | > 50
C=C(CC[C@@H](C)[C@H]1CC=C2C3=C([C@@H](O)[C@H](OC(C)=O)[C@@]21C)[C@@]1(C)C[C@@H](O)[C@H](OS(=O)(=O)O)C(C)(C)[C@@H]1CC3)C(C)C [INTEGRACIDE A] | 4 | 9 | 5 | 25 | – | 50 | > 50 | > 50
